According to ChEMBL document CHEMBL4699439, “Design and development of novel N-(pyrimidin-2-yl)-1,3,4-oxadiazole hybrids to treat cognitive dysfunctions” (Bioorg Med Chem, 2019):
Calls of active or inactive are those of the source. No cut-off for these calls is given here.

What was measured:
[1] = Antioxidant activity assessed as DPPH radical scavenging activity at 20 uM after 30 mins under dark condition by DPPH assay relative to control; assay type: functional
Summary of the method: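 Test compound at 20 µM (solution strength) mixed with 0.5 mM DPPH solution and kept in the dark for 30 min. Absorbance read at 517 nm. % inhibition = (A0−At)/A0 × 100. Ascorbic acid used as standard. Run in triplicate.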

Acetylcholinesterase [2] = biological target: T1, Acetylcholinesterase (Homo sapiens, UniProt P22303); assay: Inhibition of human erythrocyte AChE using acetylthiocholine iodide as substrate preincubated for 10 mins followed by substrate addition and measured for 10 mins by DTNB reagent based Ellman's method; assay type: tissue-based
Cholinesterase [3] = biological target: Cholinesterase (Homo sapiens, UniProt P06276); assay: Inhibition of human serum BChE using butyrylthiocholine iodide as substrate preincubated for 10 mins followed by substrate addition and measured for 10 mins by DTNB reagent based Ellman's method; assay type: cell-free
Summary of the method: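 Enzyme is BChE from human serum, 0.02 units/ml in 0.1% gelatin pH 7.4, preincubated with compound 10 min at 37 °C. Then 0.1 M phosphate containing 340 µM DTNB and 550 µM BTCI added. A412 followed 10 min at 37 °C. DMSO ≤1%. IC50 from nonlinear log-inhibitor fit, n=3.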

[4] = Effective permeability of compound in PBS buffer at pH 7.4 at 25 ug/ml incubated for 20 hrs by PAMPA-BBB assay
[5] = Acute toxicity in Swiss albino mouse assessed as lacrimation at 500 mg/kg, po observed for 24 hrs; assay type: organism-based; conditions: in vivo
Summary of the method: (§1)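 Adult male Swiss albino mice, 25-30 g, dosed orally following OECD 423 at various doses up to 500 mg/kg. Watched at 30 min, 2 h, 4 h and 24 h for autonomic and behavioural changes. Followed for 14 days for tremors, convulsions, salivation, diarrhea, lethargy, sleep and coma.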

[6] = Acute toxicity in Swiss albino mouse assessed as feeding behavior at 500 mg/kg, po observed for 24 hrs; assay type: organism-based; conditions: in vivo; summary of the method: as §1
Mus musculus [7] = assay: (§2) Antioxidant activity in scopolamine-induced memory impairment Swiss albino mouse model assessed as reduction in scopolamine-induced oxidative stress by measuring decrease in malondialdehyde level at 10 mg/kg, po administered once daily for 7 days and administered with scopolamine at 30 mins after compound challenge on 7th day by TBARS assay; assay type: functional, organism-based; conditions: time 7.0 day
Summary of the method: (§3)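 Male Swiss albino mice, six per group. Compound suspended in 0.3% w/v CMC, given p.o. once daily for 7 days. Scopolamine HBr 0.5 mg/kg i.p., in water, given 30 min after dosing on day 7. After behavioural tests, whole brain homogenised in 10 mM PBS pH 7.4 and supernatant used. Protein by Lowry method. For MDA (TBARS), supernatant incubated 2 h at 37 °C, TCA-precipitated, heated with 0.67% thiobarbituric acid at 50 °C for 10 min, A532, expressed as moles MDA/mg protein. For nonprotein thiol (Sedlak–Lindsay), TCA supernatant in Tris-EDTA pH 8.9 reacted with DTNB, A412 within 5 min, expressed as µM/mg protein.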

Mus musculus [8] = assay: (§4) Reversal of scopolamine-induced memory cognitive memory impairment in po dosed Swiss albino mouse assessed as increase in transfer latency time administered once daily for 7 days and administered with scopolamine at 30 mins after compound challenge on 7th day and measured during retention trial on day 7 by passive avoidance test; assay type: functional, organism-based; conditions: dose mg/kg 2.5-10, time 7.0 day
Summary of the method: (§5)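 Dosing as for the Y-maze: p.o. in CMC daily for 7 days, scopolamine 0.5 mg/kg i.p. on day 7, six mice per group. Apparatus is a two-compartment lit/dark box. Acquisition begins 5 min after scopolamine, with the mouse held in the lit side for 30 s. Latency to enter the dark side recorded as transfer latency time. No foot shock in the retention trial.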

Mus musculus [9] = assay: as §4, with “acquisition” for “retention”; assay type: functional, organism-based; conditions: dose mg/kg 2.5-10, time 7.0 day; summary of the method: as §5
in vitro = conditions: human, SH-SY5Y cells
[10] = Acute toxicity in Swiss albino mouse assessed as salivation at 500 mg/kg, po measured for 14 days; assay type: organism-based; conditions: in vivo, 336 h, time 14 day; summary of the method: as §1
Acetylcholinesterase [11] = biological target: T1, Acetylcholinesterase; assay: Non-competitive inhibition of human erythrocyte AChE using acetylthiocholine iodide as substrate at 0.15 to 0.6 uM preincubated for 10 mins followed by substrate addition and measured for 10 mins by Ellman's method based Line-weaver Burk plot analysis; assay type: tissue-based
[12] = Acute toxicity in Swiss albino mouse assessed as mortality at 500 mg/kg, po observed for 24 hrs; assay type: organism-based; conditions: in vivo; summary of the method: as §1
[13] = Acute toxicity in Swiss albino mouse assessed as convulsion at 500 mg/kg, po measured for 14 days; assay type: organism-based; conditions: in vivo, 336 h, time 14 day; summary of the method: as §1
[14] = Acute toxicity in Swiss albino mouse assessed as diarrhea at 500 mg/kg, po measured for 14 days; assay type: organism-based; conditions: in vivo, 336 h, time 14 day; summary of the method: as §1
Mus musculus [15] = assay: as §2, with “increase” for “decrease”, “total non-protein thiol” for “malondialdehyde”, “day” for “day by TBARS assay”; assay type: functional, organism-based; conditions: time 7.0 day; summary of the method: as §3
Mus musculus [16] = assay: as §2, with “increase” for “decrease”, “SOD” for “malondialdehyde”, “day” for “day by TBARS assay”; assay type: functional, organism-based; conditions: time 7.0 day
Summary of the method: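 Same mouse dosing and brain supernatant preparation as the oxidative-stress assays. For SOD, supernatant mixed with reagent containing 0.1 mM EDTA, 24 µM NBT and 50 mM Na2CO3, plus hydroxylamine hydrochloride. Assay at pH 10.2, absorbance read at 560 nm.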

Acetylcholinesterase [17] = biological target: T1, Acetylcholinesterase; assay: Inhibition of human AChE-induced amyloid beta(1 to 42) aggregation at Abeta:compound concentration ratio of 1:2 incubated for 48 hrs by thioflavin-T fluorescence method
Summary of the method: (§6)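 Aβ1-42 (10 µM) incubated with hAChE ([…]) with or without compound (5, 10 and 20 µM) at 37 °C for 48 h, DMSO below 1%. ThT then added at 5 µM. Fluorescence read at ex 485/em 528 nm. % inhibition taken from intensities with vs without inhibitor. Run in triplicate.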

[18] = Acute toxicity in Swiss albino mouse assessed as tremor at 500 mg/kg, po measured for 14 days; assay type: organism-based; conditions: in vivo, 336 h, time 14 day; summary of the method: as §1
Acetylcholinesterase [19] = biological target: T1, Acetylcholinesterase; assay: Inhibition of human AChE-induced amyloid beta(1 to 42) aggregation incubated for 48 hrs by thioflavin-T fluorescence method; conditions: dose microM 5-20, time 48.0 hrs; summary of the method: as §6
[20] = Acute toxicity in Swiss albino mouse assessed as sleep at 500 mg/kg, po measured for 14 days; assay type: organism-based; conditions: in vivo, 336 h, time 14 day; summary of the method: as §1
Mus musculus [21] = assay: Ex vivo inhibition of Swiss mouse brain AChE using ACTI as substrate at 10 mg/kg, po administered once daily for 7 days and administered with scopolamine at 30 mins after compound challenge on 7th day and measured on day 7 by Ellman's method; assay type: functional, organism-based; conditions: time 7.0 day
Summary of the method: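 Male Swiss albino mice dosed p.o. daily for 7 days in 0.3% CMC. Scopolamine 0.5 mg/kg i.p. given 30 min after the day-7 dose. Brain homogenate supernatant incubated with 0.1 M phosphate pH 7.4 and DTNB for 10 min at 37 °C. ATCI then added from a 7.5 mM stock. A412 followed for 10 min. Expressed as ACh hydrolysed/min/mg protein (Lowry).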

Mus musculus [22] = assay: as §4, with “spontaneous alteration rate” for “transfer latency time”, “for 5 mins” for “during retention trial”, “Y-maze” for “passive avoidance”; assay type: functional, organism-based; conditions: dose mg/kg 2.5-10, time 7.0 day
Summary of the method: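 Male Swiss albino mice, six per group. Compound given p.o. in 0.3% CMC daily for 7 days, at 2.5, 5 or 10 mg/kg. Scopolamine 0.5 mg/kg i.p. given 30 min after the day-7 dose. Each mouse placed in a three-arm Y-maze and arm entries and alternations recorded over 5 min. % alternation = alternations/(total entries−2) × 100.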

SH-SY5Y = assay: Neuroprotection against amyloid beta (25 to 35)-induced toxicity in human SH-SY5Y cells assessed as cell viability at 10 uM preincubated for 2 hrs followed by incubation with amyloid beta (25 to 35) for 24 hrs relative to control; assay type: functional; conditions: time 26 hrs, read-out: Activity
Acetylcholinesterase [23] = biological target: Acetylcholinesterase (Electrophorus electricus, UniProt O42275); assay: Inhibition of recombinant Electric eel AChE incubated for 15 mins by amplex red reagent based fluorescence assay
Cholinesterase [24] = biological target: Cholinesterase (Equus caballus, UniProt P81908); assay: Inhibition of equine serum BChE using butyrylthiocholine iodide as substrate incubated for 30 mins followed by substrate addition and measured for 20 mins by Ellman's method
Chain of Cholinesterase (Equus caballus, UniProt P81908) (P81908 whole entry): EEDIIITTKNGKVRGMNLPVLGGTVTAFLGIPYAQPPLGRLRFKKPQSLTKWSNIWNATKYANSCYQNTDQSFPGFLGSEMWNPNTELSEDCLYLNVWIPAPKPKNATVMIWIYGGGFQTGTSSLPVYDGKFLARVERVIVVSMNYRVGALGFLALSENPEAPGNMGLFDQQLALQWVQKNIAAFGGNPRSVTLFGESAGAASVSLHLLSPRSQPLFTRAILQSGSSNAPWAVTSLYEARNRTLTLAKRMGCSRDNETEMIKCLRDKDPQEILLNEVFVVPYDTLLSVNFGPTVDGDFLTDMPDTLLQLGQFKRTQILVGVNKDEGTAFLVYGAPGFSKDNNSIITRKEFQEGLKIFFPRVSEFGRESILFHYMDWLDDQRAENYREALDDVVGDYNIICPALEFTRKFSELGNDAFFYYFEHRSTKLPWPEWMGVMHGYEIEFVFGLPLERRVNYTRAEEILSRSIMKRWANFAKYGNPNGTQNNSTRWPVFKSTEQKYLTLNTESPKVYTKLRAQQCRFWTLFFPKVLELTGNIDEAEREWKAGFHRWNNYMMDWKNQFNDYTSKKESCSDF

Chain of Cholinesterase (Homo sapiens, UniProt P06276) (P06276 whole entry): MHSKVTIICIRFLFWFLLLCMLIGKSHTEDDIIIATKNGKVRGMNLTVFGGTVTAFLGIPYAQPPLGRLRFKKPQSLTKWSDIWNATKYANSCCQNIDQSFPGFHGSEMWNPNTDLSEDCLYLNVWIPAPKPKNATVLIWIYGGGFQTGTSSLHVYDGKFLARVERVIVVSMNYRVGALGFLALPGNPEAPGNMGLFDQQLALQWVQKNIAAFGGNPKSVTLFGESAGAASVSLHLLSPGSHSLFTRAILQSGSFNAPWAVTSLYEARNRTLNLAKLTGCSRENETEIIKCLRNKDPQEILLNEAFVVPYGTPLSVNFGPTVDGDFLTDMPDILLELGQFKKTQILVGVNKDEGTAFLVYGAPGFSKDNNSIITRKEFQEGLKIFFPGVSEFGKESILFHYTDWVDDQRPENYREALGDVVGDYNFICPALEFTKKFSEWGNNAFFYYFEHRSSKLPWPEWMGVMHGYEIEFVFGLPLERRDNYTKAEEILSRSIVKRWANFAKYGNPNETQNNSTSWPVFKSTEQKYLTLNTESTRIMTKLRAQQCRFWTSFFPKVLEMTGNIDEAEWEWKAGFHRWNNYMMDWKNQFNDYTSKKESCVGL
T1 sequence (P22303 whole entry): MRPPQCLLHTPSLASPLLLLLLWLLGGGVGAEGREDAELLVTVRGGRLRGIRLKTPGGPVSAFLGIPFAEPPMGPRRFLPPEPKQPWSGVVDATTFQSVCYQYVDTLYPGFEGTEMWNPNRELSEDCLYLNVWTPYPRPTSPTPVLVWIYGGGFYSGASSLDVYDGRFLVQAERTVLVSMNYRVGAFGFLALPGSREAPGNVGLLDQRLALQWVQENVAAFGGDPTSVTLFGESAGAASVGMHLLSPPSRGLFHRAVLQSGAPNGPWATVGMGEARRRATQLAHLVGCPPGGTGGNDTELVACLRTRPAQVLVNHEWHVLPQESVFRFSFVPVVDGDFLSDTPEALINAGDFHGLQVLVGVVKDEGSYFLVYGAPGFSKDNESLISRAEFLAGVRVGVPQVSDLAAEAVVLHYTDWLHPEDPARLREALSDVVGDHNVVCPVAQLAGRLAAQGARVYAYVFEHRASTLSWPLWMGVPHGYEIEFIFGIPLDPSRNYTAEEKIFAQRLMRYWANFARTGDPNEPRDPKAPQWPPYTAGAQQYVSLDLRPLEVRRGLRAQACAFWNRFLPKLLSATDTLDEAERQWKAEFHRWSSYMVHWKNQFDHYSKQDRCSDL
Chain of Acetylcholinesterase (Electrophorus electricus, UniProt O42275) (O42275 whole entry): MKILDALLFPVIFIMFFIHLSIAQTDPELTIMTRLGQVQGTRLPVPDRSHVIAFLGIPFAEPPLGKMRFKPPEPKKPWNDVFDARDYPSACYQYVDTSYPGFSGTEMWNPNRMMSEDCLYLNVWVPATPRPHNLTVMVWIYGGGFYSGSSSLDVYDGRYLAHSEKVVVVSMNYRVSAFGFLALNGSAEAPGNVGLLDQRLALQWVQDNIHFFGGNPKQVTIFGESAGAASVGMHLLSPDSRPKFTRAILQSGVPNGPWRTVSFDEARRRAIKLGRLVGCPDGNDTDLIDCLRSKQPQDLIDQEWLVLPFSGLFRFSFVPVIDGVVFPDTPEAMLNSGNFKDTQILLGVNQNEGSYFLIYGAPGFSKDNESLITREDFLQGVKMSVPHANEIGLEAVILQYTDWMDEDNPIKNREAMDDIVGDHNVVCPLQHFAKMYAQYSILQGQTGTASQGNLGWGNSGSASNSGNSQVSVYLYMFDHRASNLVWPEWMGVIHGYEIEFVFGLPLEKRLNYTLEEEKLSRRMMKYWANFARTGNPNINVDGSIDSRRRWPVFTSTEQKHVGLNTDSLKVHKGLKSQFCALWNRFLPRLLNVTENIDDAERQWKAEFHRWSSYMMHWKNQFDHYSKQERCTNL

Structure (SMILES) | inhibition [1] [%] | IC50 (Acetylcholinesterase [2]) [µM] | IC50 (Cholinesterase [3]) [µM] | also measured
COc1cc2c(cc1OC)C(=O)C(CC1CCN(Cc3ccccc3)CC1)C2 (configuration not stated) | < 20 |  |  | 
Fc1ccc(-c2nnc(Nc3ncccn3)o2)cc1 | 41.9 | 2.4 | > 50.1 | 
COc1ccc(-c2nnc(Nc3ncccn3)o2)cc1OC | 49.5 | 1.91 | > 50.1 | 
Oc1ccc(-c2nnc(Nc3ncccn3)o2)cc1 | 63.4 | 1.74 | > 50.1 | Papp at 20 h, 25 ug/ml [4]: 3.23 ×10⁻⁶ cm/s
Cc1ccc(-c2nnc(Nc3ncccn3)o2)cc1 | < 20 | 1.62 | > 50.1 | 
Brc1cccc(-c2nnc(Nc3ncccn3)o2)c1 | 47.9 | 3.31 | 20.4 | 
O=C1O[C@H]([C@@H](O)CO)C(O)=C1O | 64.6 |  |  | 
Brc1ccc(-c2nnc(Nc3ncccn3)o2)cc1 | 47.8 | 3.72 | 22.9 | 
COc1ccc(-c2nnc(Nc3ncccn3)o2)cc1 | 45.8 | 1.55 | > 50.1 | 
O=[N+]([O-])c1ccc(-c2nnc(Nc3ncccn3)o2)cc1 | < 20 | > 5.01 | > 50.1 | 
Clc1ccc(-c2nnc(Nc3ncccn3)o2)cc1 | 46.2 | 2.88 | > 50.1 | 
c1cnc(Nc2nnc(-c3cccc4ccccc34)o2)nc1 | 60 | 0.302 | 12 | Activity [5]: Non-Toxic; Activity [6]: Non-Toxic; Activity (Mus musculus [7]): Active; Activity (Mus musculus [8]): Dose-dependent effect; Activity (Mus musculus [9]): Dose-dependent effect; IC50 at 24 h (in vitro): 79.4 µM; Activity [10]: Non-Toxic; Ki (Acetylcholinesterase [11]): 0.17 µM; Activity [12]: Non-Toxic; Activity [13]: Non-Toxic; Activity [14]: Non-Toxic; Activity (Mus musculus [15]): Active; Papp at 20 h, 25 ug/ml [4]: 5.82 ×10⁻⁶ cm/s; Activity (Mus musculus [16]): Active; inhibition (Acetylcholinesterase [17]): Active; Activity [18]: Non-Toxic; inhibition (Acetylcholinesterase [19]): Dose-dependent effect; Activity [20]: Non-Toxic; inhibition (Mus musculus [21]): Active; Activity (Mus musculus [22]): Dose-dependent effect
Brc1ccc(CSc2nnc(CSc3nc4ccccc4s3)o2)cc1 |  |  |  | viability at 10 µM (SH-SY5Y): 95.7%
COc1cc(-c2nnc(Nc3ncccn3)o2)cc(OC)c1OC | 57.7 | 1.23 | > 50.1 | Papp at 20 h, 25 ug/ml [4]: 4.21 ×10⁻⁶ cm/s
Oc1ccccc1-c1nnc(Nc2ncccn2)o1 | 58.8 | > 5.01 | > 50.1 | 
c1ccc(-c2nnc(Nc3ncccn3)o2)cc1 | 51.4 | 2.04 | > 50.1 | 
Clc1ccccc1-c1nnc(Nc2ncccn2)o1 | < 20 | > 5.01 | > 50.1 | 
C#CCOc1ccc(-c2cc(-c3ccc(OCCN4CCOCC4)cc3)nc(N)n2)cc1 |  |  |  | IC50 (Acetylcholinesterase [23]): 0.304 µM; IC50 (Cholinesterase [24]): 0.666 µM
O=[N+]([O-])c1ccccc1-c1nnc(Nc2ncccn2)o1 | 51.8 | 3.39 | > 50.1 | 
